A short description of test [1]: Cytotoxicity against human […] cells. The class given is cell-based.
The target in test [2] is T1, Tyrosine-protein phosphatase non-receptor type 1 (Homo sapiens, UniProt P18031).
T1 sequence (P18031 whole entry): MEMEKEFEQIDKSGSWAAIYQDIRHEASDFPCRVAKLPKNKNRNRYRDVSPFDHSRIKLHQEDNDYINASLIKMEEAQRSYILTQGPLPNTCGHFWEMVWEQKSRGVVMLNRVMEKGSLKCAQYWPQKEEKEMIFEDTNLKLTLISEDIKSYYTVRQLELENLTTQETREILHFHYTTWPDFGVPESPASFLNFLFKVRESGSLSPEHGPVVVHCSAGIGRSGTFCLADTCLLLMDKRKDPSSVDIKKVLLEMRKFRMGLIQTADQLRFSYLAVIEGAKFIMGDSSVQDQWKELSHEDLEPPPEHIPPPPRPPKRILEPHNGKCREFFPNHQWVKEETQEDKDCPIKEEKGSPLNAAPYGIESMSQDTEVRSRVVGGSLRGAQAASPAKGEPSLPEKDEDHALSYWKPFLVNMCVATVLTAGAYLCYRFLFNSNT
Nature of the test: Inhibition of human PTP1B. The method, boiled down: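 Recombinant GST-tagged human PTP1B, purified from bacterial pellets on a GST bead column. Substrate 3 mM p-NPP in HEPES buffer, pH 7.0. Compounds dissolved in DMSO, 10% DMSO final in all reactions. First screened at 10 µM for 10 min at 30 °C. Reaction started by adding enzyme and stopped with 1 M NaOH. End-point p-nitrophenol absorbance at 405 nm.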

For the next test, the system named is A549. Briefly: Cytotoxicity against human A549 cells. The class given is cell-based.
The nature of test [3]: Cytotoxicity against human Bel7402 cells. It counts as cell-based. The settings on record: Bel-7402.
A further test relates to Liver microsomes. Nature of the test: Antioxidant activity assessed as inhibition of rat liver microsomal lipid peroxidation. The class given is functional, Microsome.
The next test concerns HCT-8. Nature of the test: Cytotoxicity against human HCT8 cells. The class given is cell-based.

Structures are written as SMILES.

Regarding `O=c1oc(/C=C/c2ccc(O)c(O)c2)cc(O)c1-c1cc(O)c(O)cc1/C=C/c1cc2oc(=O)c3cc(O)c(O)cc3c2c(=O)o1` [PHELLIGRIDIN I], the IC50 in test [1] is > 10 µg/mL; in test [2], 3 µM; in the test on A549, > 10 µg/mL; in test [3], > 10 µg/mL; with Liver microsomes it was 3.7 µM; in the test with HCT-8, > 10 µg/mL.
In the case of `O=C(O)c1cc2oc(=O)c3cc(O)c(O)cc3c2c(=O)o1` [PHELLIGRIDIN J], the IC50 in test [1] is 7.2 µM; in test [2], > 10 µM; in the test on A549 it was 4.2 µM; in test [3], 9.2 µM; in the test on Liver microsomes, 6.5 µM; in the test on HCT-8 it was 8.4 µM.
Regarding `CC[C@@]1(O)C(=O)OCc2c1cc1n(c2=O)Cc2cc3c(CN(C)C)c(O)ccc3nc2-1` [TOPOTECAN], the IC50 was 1.2 µM in test [1], 3.1 µM with A549, 1.4 µM in test [3] and 1.6 µM with HCT-8.
Take `CC1=CC(=O)[C@H](c2c(O)cc(/C=C/c3ccc(O)c(O)c3)oc2=O)[C@@H](c2ccc(O)c(O)c2)O1` [DAVALLIALACTONE]: the IC50 is > 10 µg/mL in test [1]; > 10 µg/mL in the test on A549; > 10 µg/mL in test [3]; 8.2 µM in the test with Liver microsomes; > 10 µg/mL in the test with HCT-8.
`O=c1oc2cc(-c3c(-c4ccc(O)c(O)c4)oc4cc(/C=C/c5ccc(O)c(O)c5)oc(=O)c34)oc(=O)c2c2cc(O)c(O)cc12` [PHELLIGRIDIN H]: the IC50 in test [1] is > 10 µg/mL; in the test on A549, > 10 µg/mL; in test [3], > 10 µg/mL; in the test on Liver microsomes, 4.8 µM; in the test with HCT-8, > 10 µg/mL.
